Reference: ChEMBL document CHEMBL1143359, “Synthesis and in vitro anti-proliferative activity of beta-elemene monosubstituted derivatives in HeLa cells mediated through arrest of cell cycle at the G1 phase” (Bioorg Med Chem, 2009)
pIC50: −log10 of the molar value. The source made the active and inactive calls. The calls are words filed in the database; no cut-off is given here.

How the values were obtained:
Assay type in all cases: functional, cell-based
HeLa [1] = assay: Cell cycle arrest in human HeLa cells assessed as increase in G1 phase cells after 24 hrs by flow cytometry using propidium iodide staining
Summary of the method: (§1)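 After 24 h drug exposure at 37 °C, HeLa cells were trypsinized. About 1 × 10⁶ cells were washed twice in cold PBS and fixed overnight in chilled 75% methanol at −20 °C. DNA content was measured by propidium iodide flow cytometry, and the percentage of cells in each cycle phase was calculated. Untreated cultures served as controls.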

HeLa [2] = assay: Antiproliferative activity against human HeLa cells after 24 hrs by WST-1 assay
Summary of the method: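 HeLa cells grown in RPMI 1640 with 10% inactivated FBS, penicillin, streptomycin and L-glutamine at 37 °C under 5% CO2. They were trypsinized, seeded at 5 × 10³ cells/well, and left 12 h. Compounds were added at five concentrations for 24 h. WST-1 was added and absorbance read at 450 nm. IC50 was calculated from absorbance.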

HeLa [3] = assay: Decrease in Rb protein expression in human HeLa cells after 24 hrs by Western blotting
Summary of the method: (§2)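 HeLa cells were treated 24 h, trypsinized, washed in ice-cold PBS and lysed on ice in RIPA with PMSF. Lysates were clarified at 12,000 rpm, 4 °C, 15 min, and protein was measured by Bradford. Extracts ran on 12% SDS–PAGE onto PVDF, with milk/Tween blocking for 2 h. Rabbit anti-cyclin D1 and anti-Rb (1:100) and biotinylated anti-rabbit (1:400) were each applied 1 h at 37 °C, with ABC detection. β-actin was the loading control.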

HeLa [4] = assay: Decrease in CyclinD1 protein expression in human HeLa cells after 24 hrs by Western blotting; summary of the method: as §2
HeLa [5] = assay: Cell cycle arrest in human HeLa cells assessed as decrease in G2-M phase cells after 24 hrs by flow cytometry using propidium iodide staining; summary of the method: as §1
HeLa [6] = assay: Decrease in Rb phosphorylation in human HeLa cells after 24 hrs by Western blotting; summary of the method: as §2
HeLa [7] = assay: Cell cycle arrest in human HeLa cells assessed as decrease in S phase cells after 24 hrs by flow cytometry using propidium iodide staining; summary of the method: as §1

## C=C[C@]1(C)CC[C@@H](C(=C)CNC2CCCCC2)C[C@H]1C(=C)C
HeLa [1]
  Activity: Active
HeLa [2]
  pIC50: 5.47

## C=C[C@]1(C)CC[C@@H](C(=C)CNCCCC)C[C@H]1C(=C)C
HeLa [1]
  Activity: Active
HeLa [2]
  pIC50: 4.97
HeLa [3]
  Activity: inactive
HeLa [4]
  Activity: Active
HeLa [5]
  Activity: Active
HeLa [6]
  Activity: Active
HeLa [7]
  Activity: Active

## C=C[C@]1(C)CC[C@@H](C(=C)COCCCC)C[C@H]1C(=C)C
HeLa [1]
  Activity: Active
HeLa [2]
  pIC50: 3.58

## C=C[C@]1(C)CC[C@@H](C(=C)CNC2CCCCCCC2)C[C@H]1C(=C)C
HeLa [1]
  Activity: Active
HeLa [2]
  pIC50: 5.23

## C=C[C@]1(C)CC[C@@H](C(=C)Cn2ccnc2)C[C@H]1C(=C)C
HeLa [1]
  Activity: Active
HeLa [2]
  pIC50: 4.80

## C=C[C@]1(C)CC[C@@H](C(=C)COCCOC)C[C@H]1C(=C)C
HeLa [1]
  Activity: Active
HeLa [2]
  pIC50: 3.62

## C=C[C@]1(C)CC[C@@H](C(=C)COC)C[C@H]1C(=C)C
HeLa [1]
  Activity: Active
HeLa [2]
  pIC50: 3.67

## C=C[C@]1(C)CC[C@@H](C(=C)CNC2CCCC2)C[C@H]1C(=C)C
HeLa [1]
  Activity: Active
HeLa [2]
  pIC50: 6.28

## C=C[C@]1(C)CC[C@@H](C(=C)COCC)C[C@H]1C(=C)C
HeLa [1]
  Activity: Active
HeLa [2]
  pIC50: 3.98

## C=C[C@]1(C)CC[C@@H](C(=C)CNC(C)(C)C)C[C@H]1C(=C)C
HeLa [1]
  Activity: Active
HeLa [2]
  pIC50: 4.60

## C=C[C@]1(C)CC[C@@H](C(=C)C)C[C@H]1C(=C)C
HeLa [1]
  Activity: Active
HeLa [2]
  pIC50: 3.63

## C=C[C@]1(C)CC[C@@H](C(=C)CNC(C)C)C[C@H]1C(=C)C
HeLa [1]
  Activity: Active
HeLa [2]
  pIC50: 7.40

## C=C[C@]1(C)CC[C@@H](C(=C)CN(CC)CC)C[C@H]1C(=C)C
HeLa [1]
  Activity: Active
HeLa [2]
  pIC50: 4.84
